Results taken from ChEMBL document CHEMBL2311390, “Synthesis and preliminary evaluation of pharmacological properties of some piperazine derivatives of xanthone” (Bioorg Med Chem, 2013).

Legend:
[1] = tested on: Rattus norvegicus; experiment: Hypotensive activity in normotensive Wistar rat assessed as reduction of diastolic blood pressure at 0.625 mg/kg, iv after 30 mins; assay type: functional, Artery
Summary of the method: (§1)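 Male normotensive Wistar rats were anaesthetised with thiopental 75 mg/kg ip. The right carotid artery was cannulated with heparinised saline for pressure recording. After 5 min of stabilisation, compound was injected into the tail vein at 1 mL/kg. Systolic and diastolic pressure were followed up to 60 min. Data are means ± SEM of 5–6 rats, analysed by one-way ANOVA.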

[2] = tested on: Rattus norvegicus; experiment: Hypotensive activity in normotensive Wistar rat assessed as reduction of systolic blood pressure at 0.625 mg/kg, iv after 10 mins; assay type: functional, Artery
Summary of the method: (§2)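 Male normotensive Wistar rats (170–350 g) anaesthetised with thiopental 75 mg/kg ip; right carotid artery cannulated with heparinised saline-filled polyethylene tubing for pressure recording. After a 5 min stabilisation, compound given into the caudal vein at 1 mL/kg. Systolic pressure is recorded at 0, 5, 10, 20, 30 and 60 min, and the data are reported as mean ± SEM of five to six animals, with one-way ANOVA.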

[3] = tested on: Rattus norvegicus; experiment: Hypotensive activity in normotensive Wistar rat assessed as reduction of systolic blood pressure at 1.25 mg/kg, iv after 60 mins; assay type: functional, Artery; summary of the method: as §2
[4] = tested on: Rattus norvegicus; experiment: Hypotensive activity in normotensive Wistar rat assessed as reduction of systolic blood pressure at 1.25 mg/kg, iv after 10 mins; assay type: functional, Artery; summary of the method: as §2
[5] = tested on: Rattus norvegicus; experiment: Hypotensive activity in normotensive Wistar rat assessed as reduction of diastolic blood pressure at 0.625 mg/kg, iv after 60 mins; assay type: functional, Artery; summary of the method: as §1
[6] = tested on: Rattus norvegicus; experiment: Hypotensive activity in normotensive Wistar rat assessed as reduction of systolic blood pressure at 1.25 mg/kg, iv after 30 mins; assay type: functional, Artery; summary of the method: as §2
[7] = tested on: Rattus norvegicus; experiment: Hypotensive activity in normotensive Wistar rat assessed as reduction of diastolic blood pressure at 1.25 mg/kg, iv after 30 mins; assay type: functional, Artery; summary of the method: as §1
[8] = tested on: Rattus norvegicus; experiment: Cardiotoxicity in Wistar rat assessed as QRS interval at 10 mg/kg, iv after 15 mins by ECG analysis; assay type: toxicity, organism-based; set-up: dose 10 mg/kg, route intravenous; conditions: in vivo, 0.25 h
Summary of the method: (§3)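 Male normotensive Wistar rats, 170–350 g, six per group. Compound given iv at a constant volume of 1 mL/kg. ECG was recorded just before dosing and at 1, 5 and 15 min after. PQ, QRS and QT intervals and heart rate were read from the trace. Groups were compared by one-way ANOVA.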

[9] = tested on: Rattus norvegicus; experiment: Cardiotoxicity in Wistar rat assessed as hear beats per min at 10 mg/kg, iv after 15 mins by ECG analysis; assay type: toxicity, organism-based; set-up: dose 10 mg/kg, route intravenous; conditions: in vivo, 0.25 h; summary of the method: as §3
[10] = tested on: Rattus norvegicus; experiment: Cardiotoxicity in Wistar rat assessed as PQ interval at 5 mg/kg, iv after 10 mins by ECG analysis; assay type: toxicity, organism-based; set-up: dose 5 mg/kg, route intravenous; conditions: in vivo
[11] = tested on: Rattus norvegicus; experiment: Cardiotoxicity in Wistar rat assessed as QT interval at 5 mg/kg, iv after 5 mins by ECG analysis; assay type: toxicity, organism-based; set-up: dose 5 mg/kg, route intravenous; conditions: in vivo; summary of the method: as §3
[12] = tested on: Rattus norvegicus; experiment: Hypotensive activity in normotensive Wistar rat assessed as reduction of systolic blood pressure at 0.31 mg/kg, iv after 20 mins; assay type: functional, Artery; summary of the method: as §2
[13] = tested on: Rattus norvegicus; experiment: Hypotensive activity in normotensive Wistar rat assessed as reduction of systolic blood pressure at 0.31 mg/kg, iv after 5 mins; assay type: functional, Artery; summary of the method: as §2
[14] = tested on: Rattus norvegicus; experiment: Hypotensive activity in normotensive Wistar rat assessed as reduction of diastolic blood pressure at 0.16 mg/kg, iv after 60 mins; assay type: functional, Artery; summary of the method: as §1
[15] = tested on: Rattus norvegicus; experiment: Hypotensive activity in normotensive Wistar rat assessed as reduction of systolic blood pressure at 0.16 mg/kg, iv after 10 mins; assay type: functional, Artery; summary of the method: as §1
[16] = tested on: Rattus norvegicus; experiment: Hypotensive activity in normotensive Wistar rat assessed as reduction of systolic blood pressure at 0.16 mg/kg, iv after 60 mins; assay type: functional, Artery; summary of the method: as §2

COc1ccccc1N1CCN(CC(COc2cccc3c(=O)c4ccccc4oc23)OC(C)=O)CC1.Cl (racemic) gave an Activity [1] of 93.2 mmHg, an Activity [2] of 123.8 mmHg and an Activity [3] of 116.6 mmHg. For the same molecule, the Activity [4] was 118.4 mmHg, the Activity [5] was 92 mmHg and the Activity [6] was 117.6 mmHg. It also gave an Activity [7] of 90.8 mmHg.

With Cl.Cl.Cl.O=c1c2ccc(Cl)cc2oc2c(OCC(O)CN3CCN(CCOc4ccccc4)CC3)cccc12 (racemic) the Activity [8] was 20.4 ms, the Activity [9] was 283.41 bpm and the Activity [3] was 114.8 mmHg. The Activity [4] was 115.2 mmHg, the Activity [6] was 113.2 mmHg and the Activity [7] was 100.6 mmHg.

For Cl.Cl.Cl.O=c1c2ccc(Cl)cc2oc2c(OCC(O)CN3CCN(C/C=C/c4ccccc4)CC3)cccc12 (racemic), the Activity [10] was 46 ms and the Activity [11] was 73.6 ms.

COc1ccccc1N1CCN(CCCOc2cccc3c(=O)c4ccccc4oc23)CC1.Cl showed an Activity [1] of 111.7 mmHg, an Activity [2] of 125.5 mmHg and an Activity [12] of 121 mmHg. For the same molecule, the Activity [13] was 122 mmHg, the Activity [14] was 95.2 mmHg and the Activity [5] was 112 mmHg. For the same molecule, the Activity [15] was 114 mmHg and the Activity [16] was 108.2 mmHg.

Cl.Cl.Cl.O=c1c2ccc(Cl)cc2oc2c(OCC(O)CN3CCN(Cc4ccccc4)CC3)cccc12 (racemic) gave an Activity [8] of 20.1 ms and an Activity [9] of 268.8 bpm.

COc1ccccc1N1CCN(CC(O)COc2cccc3c(=O)c4ccccc4oc23)CC1.Cl (racemic) was tested, and the Activity [12] was 120.6 mmHg, the Activity [13] was 122.8 mmHg and the Activity [14] was 101.5 mmHg. For the same molecule, the Activity [15] was 124.8 mmHg and the Activity [16] was 115.2 mmHg.

With Cl.Cl.O=c1c2ccccc2oc2c(OCC(O)CN3CCN(C/C=C/c4ccccc4)CC3)cccc12 (racemic) the Activity [10] was 41.7 ms and the Activity [11] was 76.4 ms.
